Calls of active or inactive are those of the source.
Tests used:
Rattus norvegicus [1] = assay: Antianaphylactic activity against IgE-mediated rat passive cutaneous anaphylaxis (PCA) model after oral administration.; assay type: functional
Outline: (§1)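 Female Sprague-Dawley rats (~200 g) received rat anti-ovoalbumin IgE antiserum intradermally at four back sites. Drug in 2% gum arabic given po (10 mL/kg) 10 min or ip (5 mL/kg) 5 min before challenge. Blue-spot area measured at 30 min versus vehicle controls. ED50 by linear regression on at least three doses.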

Rattus norvegicus [2] = assay: Antianaphylactic activity against IgE-mediated rat passive cutaneous anaphylaxis (PCA) model after intraperitoneal administration.; assay type: functional; conditions: ip; outline: as §1
Cavia porcellus [3] = organism: Cavia porcellus; assay: Inhibitory effect on Antigen-induced SRS-A (slow reacting substance of anaphylaxis) like material release from sensitized guinea pig lung fragments at a concentration of 10 E -5 M; assay type: functional
Outline: (§2)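 Lungs from ovoalbumin-sensitized guinea pigs were taken at 3 weeks and minced in Krebs' solution (0.1 g tissue/mL). Suspension incubated 15 min at 37 °C. Drug added, then ovoalbumin 1 μg 5 min later, for 15 min at 37 °C. SRS-A-like activity of the filtrate assayed on isolated guinea pig ileum, as % inhibition versus saline controls.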

Rattus norvegicus [4] = assay: Antianaphylactic activity at the bronchopulmonary level against IgE-mediated rat PPA model when administered intravenously.; assay type: functional; conditions: iv
Outline: (§3)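 Rats passively sensitized iv with anti-ovoalbumin serum (1 mL/rat). Challenge was iv ovoalbumin 4 mg/kg. Bronchoconstriction measured as air overflow (Konzett-Rössler). Drug given po in 2% gum arabic (10 mL/kg) 30 min before, or iv in 10% DMSO (1 mL/kg) 15 min before. ED50 by linear regression.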

Cavia porcellus [5] = organism: Cavia porcellus; assay: Inhibitory effect on Antigen-induced SRS-A (slow reacting substance of anaphylaxis) like material release from sensitized guinea pig lung fragments at a concentration of 10 E -7 M; assay type: functional; outline: as §2
Rattus norvegicus [6] = assay: Antianaphylactic activity at the bronchopulmonary level against IgE-mediated rat PPA model when administered orally.; assay type: functional; conditions: po; outline: as §3
Cavia porcellus [7] = assay: Aantianaphylactic activity at the bronchopulmonary level against IgG-mediated APA model of guinea pig when administered intraperitoneally.; assay type: functional; conditions: ip
Outline: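 Guinea pigs (either sex, 300-400 g) sensitized by a single ip dose of ovoalbumin in liquid petrolatum (20 mg/mL). Tested 3 weeks later. Drug given ip in 2% gum arabic (5 mL/kg) 30 min before aerosol challenge with 2% ovoalbumin. Read-out is delay to severe dyspnea in seconds, with 3 min cutoff. ED50 by linear regression.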

Cavia porcellus [8] = organism: Cavia porcellus; assay: Inhibitory effect on Antigen-induced SRS-A (slow reacting substance of anaphylaxis) like material release from sensitized guinea pig lung fragments at a concentration of 10 E -8 M; assay type: functional; outline: as §2
Cavia porcellus [9] = organism: Cavia porcellus; assay: Inhibitory effect on Antigen-induced SRS-A (slow reacting substance of anaphylaxis) like material release from sensitized guinea pig lung fragments at a concentration of 10 E -6 M; assay type: functional; outline: as §2
Rattus norvegicus [10] = assay: Antianaphylactic activity against IgE-mediated rat PCA model after oral administration; Not active; assay type: functional, organism-based; outline: as §1
Cavia porcellus [11] = organism: Cavia porcellus; assay: Inhibitory effect on Antigen-induced SRS-A (slow reacting substance of anaphylaxis) like material release from sensitized guinea pig lung fragments at a concentration of 10 E -4 M; assay type: functional; outline: as §2

Structure (SMILES) | ED50 (Rattus norvegicus [1]) | ED50 (Rattus norvegicus [2]) | also measured
CCOC(=O)C(=O)Nc1nc(-c2cc(C)no2)cs1 | 0.7 mg/kg | 0.2 mg/kg | –
NCCO.O=C(O)C(=O)Nc1nc(-c2cc(-c3ccccc3)on2)cs1 | 2.6 mg/kg | 0.23 mg/kg | –
CCOCCOC(=O)C(=O)Nc1nc(-c2cc(-c3c(F)cccc3Cl)no2)cs1 | > 30 mg/kg | 1.1 mg/kg | –
NCCO.O=C(O)C(=O)Nc1nc(-c2cc(Cl)no2)cs1 | > 30 mg/kg | > 30 mg/kg | –
CCOCCOC(=O)C(=O)Nc1nc(-c2cc(CO)on2)cs1 | 14 mg/kg | 1.8 mg/kg | –
CCOCCOC(=O)C(=O)Nc1nc(-c2conc2C)cs1 | > 100 mg/kg | > 100 mg/kg | –
CCOCCOC(=O)C(=O)Nc1nc(-c2cc(OCc3ccccc3)no2)cs1 | > 100 mg/kg | 3.7 mg/kg | –
NCCO.O=C(O)C(=O)Nc1nc(-c2conc2-c2c(F)cccc2Cl)cs1 | > 100 mg/kg | 30 mg/kg | –
CCOCCOC(=O)C(=O)Nc1nc(-c2cc(COC)no2)cs1 | 0.7 mg/kg | 2.4 mg/kg | –
CCOCCOC(=O)C(=O)Nc1nc(-c2cc(C)no2)cs1 [ASOBAMAST] | 1.3 mg/kg | 0.04 mg/kg | Inhibition (Cavia porcellus [3]): 52%; ED50 (Rattus norvegicus [4]): 0.09 mg/kg; Inhibition (Cavia porcellus [5]): 43%; ED50 (Rattus norvegicus [6]): 4.7 mg/kg; ED50 (Cavia porcellus [7]): 185 mg/kg; Inhibition (Cavia porcellus [8]): 18%; Inhibition (Cavia porcellus [9]): 48%
CCOCCOC(=O)C(=O)Nc1nc(-c2cc(OC)no2)cs1 | 11 mg/kg | 3 mg/kg | –
CCOCCOC(=O)C(=O)Nc1nc(-c2cc(Br)no2)cs1 | > 30 mg/kg | 11 mg/kg | –
Cc1cc(-c2csc(NC(=O)C(=O)O)n2)no1.NCCCC[C@H](N)C(=O)O | 17 mg/kg | 1.7 mg/kg | –
NCCO.O=C(O)C(=O)Nc1nc(-c2cc(CO)no2)cs1 | 0.7 mg/kg | 0.007 mg/kg | –
CCOCCOC(=O)C(=O)Nc1nc(-c2cc(Br)no2)c(CC)s1 | 9 mg/kg | 3 mg/kg | –
CCOCCOC(=O)C(=O)Nc1nc(-c2cc(-c3ccccc3)on2)cs1 | 13 mg/kg | 0.2 mg/kg | –
CC(C)(C)OC(=O)C(=O)Nc1nc(-c2cc(-c3ccccc3)no2)cs1 | 7 mg/kg | 9 mg/kg | –
NCCO.O=C(O)C(=O)Nc1nc(-c2cc(-c3c(F)cccc3Cl)no2)cs1 | > 30 mg/kg | 2.4 mg/kg | –

Structure (SMILES) | ED50 (Rattus norvegicus [1]) | ED50 (Rattus norvegicus [2]) | also measured
CCOCCOC(=O)C(=O)Nc1nc(-c2cc(C(=O)OCC)no2)cs1 | 1.9 mg/kg | 0.08 mg/kg | –
O=C(Nc1nc(-c2cc(-c3c(F)cccc3Cl)no2)cs1)C(=O)OCc1ccccc1 | > 30 mg/kg | > 30 mg/kg | –
NCCO.O=C(O)C(=O)Nc1nc(-c2cc(-c3ccccc3)no2)cs1 | 0.6 mg/kg | 0.24 mg/kg | –
COc1cc(-c2csc(NC(=O)C(=O)O)n2)on1.NCCO | 8 mg/kg | 1.2 mg/kg | –
NCCO.O=C(O)C(=O)Nc1nc(-c2cc(Br)no2)cs1 | > 30 mg/kg | 7 mg/kg | –
NCCO.O=C(O)C(=O)Nc1nc(-c2cc(CO)on2)cs1 | > 30 mg/kg | > 100 mg/kg | –
Cc1cc(-c2csc(NC(=O)C(=O)O)n2)on1.NCCCC[C@H](N)C(=O)O | 6 mg/kg | 0.3 mg/kg | –
CCOCCOC(=O)C(=O)Nc1nc(-c2c(-c3c(F)cccc3Cl)noc2C)cs1 | > 30 mg/kg | > 10 mg/kg | –
NCCCC[C@H](N)C(=O)O.O=C(O)C(=O)Nc1nc(-c2cc(Br)no2)cs1 | 8 mg/kg | 0.5 mg/kg | –
O=C(O)C(=O)Nc1nc(-c2cc(Br)no2)cs1 | > 30 mg/kg | 3 mg/kg | –
COCCOC(=O)C(=O)Nc1nc(-c2cc(Br)no2)cs1 | > 100 mg/kg | 7 mg/kg | –
NCCCC[C@H](N)C(=O)O.O=C(O)C(=O)Nc1nc(-c2cc(-c3ccccc3)no2)cs1 | 2.4 mg/kg | 0.24 mg/kg | –
CCOCCOC(=O)C(=O)Nc1nc(-c2cc(C)on2)cs1 | 2 mg/kg | 1.3 mg/kg | –
NCCCC[C@H](N)C(=O)O.O=C(O)C(=O)Nc1nc(-c2conc2-c2ccccc2)cs1 | > 100 mg/kg | > 100 mg/kg | –
CCOC(=O)C(=O)Nc1nc(-c2cc(Br)no2)cs1 | > 100 mg/kg | 12 mg/kg | –
O=C([O-])c1cc(=O)c2c(OCC(O)COc3cccc4oc(C(=O)[O-])cc(=O)c34)cccc2o1.[Na+].[Na+] [CROMOLYN SODIUM] | – | 12 mg/kg | Inhibition (Cavia porcellus [3]): 38%; ED50 (Rattus norvegicus [4]): 0.82 mg/kg; ED50 (Rattus norvegicus [6]): > 100 mg/kg; ED50 (Cavia porcellus [7]): > 1000 mg/kg; ED50 (Rattus norvegicus [10]): inactive; Inhibition (Cavia porcellus [11]): 46%; Inhibition (Cavia porcellus [9]): 20%
CCOCCOC(=O)C(=O)Nc1nc(-c2cc(Cl)no2)cs1 | > 30 mg/kg | 6 mg/kg | –
CCOCCOC(=O)C(=O)Nc1nc(-c2c(-c3ccccc3)noc2C)cs1 | > 100 mg/kg | > 10 mg/kg | –
